In ChEMBL document CHEMBL4428115, “Molecular docking studies, biological and toxicity evaluation of dihydroisoquinoline derivatives as potential anticancer agents” (Bioorg Med Chem, 2016):
The source made the active and inactive calls. The calls are words filed in the database; no cut-off is given here.

Tests used:
HL-60 [1] = test: Antiproliferative activity against human HL60 cells at 290 uM after 72 hrs by MTT assay; format: functional, cell-based
In short: (§1)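 MTT read-out in leukemia cells exposed 72 h to the highest concentration, 100 µg/ml (290 µM), expressed as % proliferation inhibition. Cells seeded at 1 × 10^4 per well 24 h beforehand; MTT for 4 h, DMF/SDS lysis, 570 nm.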

HL60/MX2 [2] = test: Antiproliferative activity against human HL60/MX2 cells at 290 uM after 72 hrs by MTT assay; format: functional, cell-based; in short: as §1
MCF7 [3] = test: Antiproliferative activity against human MCF7 cells at 290 uM after 72 hrs by SRB assay; format: functional
In short: (§2)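 SRB test of adherent cells after 72 h exposure at the highest concentration, 100 µg/ml (290 µM). Cells plated at 1 × 10^4 per well 24 h before treatment; TCA fixation, 0.4% SRB staining, OD 540 nm. Result expressed as % inhibition of proliferation.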

MCF10 [4] = test: (§3) Antiproliferative activity against human MCF10 cells at 290 uM after 72 hrs by SRB assay; format: cell-based; conditions: mcf10, 72 h, 290 µM; in short: as §2
BALB/3T3 [5] = test: (§4) Antiproliferative activity against mouse BALB/3T3 cells at 290 uM after 72 hrs by SRB assay; format: cell-based; conditions: balb/3t3, 72 h, 290 µM; in short: as §2
[6] = Antiproliferative activity against HLMEC at 290 uM after 72 hrs by SRB assay; conditions: human; in short: as §2
MCF7 [7] = test: Antiproliferative activity against human MCF7 cells after 72 hrs by SRB assay; format: functional, cell-based; conditions: MCF7, 72 h
In short: (§5)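 Adherent cells plated at 1 × 10^4 per well 24 h before treatment, then exposed 72 h to compounds diluted from 20 mg/mL DMSO stock (0.01–1000 µg/mL). Fixed in cold 50% TCA at 4°C for 1 h, stained with 0.4% sulforhodamine B, bound dye extracted with 10 mM Tris, OD at 540 nm. Triplicates, 3–5 experiments; IC50 per experiment, mean ± SD.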

MCF10 [8] = test: Antiproliferative activity against human MCF10 cells after 72 hrs by SRB assay; format: cell-based; conditions: MCF10, 72 h; in short: as §5
BALB/3T3 [9] = test: Antiproliferative activity against mouse BALB/3T3 cells after 72 hrs by SRB assay; format: cell-based; conditions: BALB/3T3, 72 h; in short: as §5
[10] = Antiproliferative activity against HLMEC after 72 hrs by SRB assay; parameters: species or system Homo sapiens; in short: as §5
HL-60 [11] = test: Antiproliferative activity against human HL60 cells after 72 hrs by MTT assay; format: functional, cell-based; conditions: HL-60, 72 h
In short: (§6)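 Leukemia cells seeded at 1 × 10^4 per well 24 h before adding compounds (0.01–1000 µg/mL from DMSO stock), exposed 72 h. MTT (5 mg/mL stock) added for 4 h, then DMF/SDS lysis mixture; absorbance at 570 nm read after 24 h. Triplicates per experiment, 3–5 repeats; IC50 calculated per experiment, reported as mean ± SD.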

HL60/MX2 [12] = test: Antiproliferative activity against human HL60/MX2 cells after 72 hrs by MTT assay; format: functional, cell-based; conditions: HL60/MX2, 72 h; in short: as §6
[13] = as §3; format: cell-based; conditions: MCF10 cells, read-out: GI; in short: as §2
[14] = as §4; format: cell-based; conditions: BALB/3T3 cells, read-out: GI; in short: as §2
LoVo = test: Antiproliferative activity against human LoVo cells at 290 uM; format: functional; conditions: read-out: GI
[15] = Antiproliferative activity against human LoVo/DX cells at 290 uM; format: functional; conditions: read-out: GI
A549 = test: Antiproliferative activity against human A549 cells at 290 uM; format: functional; conditions: read-out: GI

Row | SMILES | growth inhibition (GI) (HL-60 [1]) | growth inhibition (GI) (HL60/MX2 [2]) | growth inhibition (GI) (MCF7 [3]) | Activity (BALB/3T3 [5]) | IC50 (MCF7 [7]) [µM] | IC50 (MCF10 [8]) [µM] | IC50 (BALB/3T3 [9]) [µM] | IC50 [10] [µM] | further results
1 | O=C(O)C1Cc2cc(O)c(I)cc2C=N1 (stereo not given) | inactive | inactive | inactive | Non-Toxic | – | – | – | – | Activity (MCF10 [4]): Non-Toxic; Activity [6]: Non-Toxic
2 | C[C@@]1(C(=O)O)Cc2cc(O)c(O)cc2C2C(Cl)C(=O)N21 (stereo not given in full) | inactive | inactive | – | – | 1200 | 1960 | 1960 | 1140 | –
3 | O=C(O)C1Cc2cc(O)cc(O)c2C=N1 (stereo not given) | inactive | inactive | inactive | Non-Toxic | – | – | – | – | Activity (MCF10 [4]): Non-Toxic; Activity [6]: Non-Toxic
4 | O=C(O)C1Cc2c(O)c(O)cc(Br)c2C=N1 (stereo not given) | – | – | – | – | 660 | 1440 | 1260 | 562 | IC50 (HL-60 [11]): 104 µM; IC50 (HL60/MX2 [12]): 247 µM
5 | O=C(O)C1Cc2cc(O)c(O)c(O)c2C=N1 (stereo not given) | – | – | – | – | 84.7 | 249 | 235 | 150 | IC50 (HL-60 [11]): 124 µM; IC50 (HL60/MX2 [12]): 149 µM
6 | O=C(O)C1Cc2cc(O)c(Br)c(O)c2C=N1 (stereo not given) | inactive | inactive | inactive | Non-Toxic | – | – | – | – | Activity (MCF10 [4]): Non-Toxic; Activity [6]: Non-Toxic
7 | O=C(O)C1Cc2cc(O)c(O)c(I)c2C=N1 (stereo not given) | inactive | inactive | – | Non-Toxic | 342 | 897 | – | 307 | –
8 | O=C(O)C1Cc2cc(O)c(O)c(Br)c2C=N1 (stereo not given) | – | inactive | – | – | 224 | 904 | 183 | 126 | IC50 (HL-60 [11]): 156 µM
9 | O=C(O)C1CCc2cc(O)c(O)cc2C=N1 (stereo not given) | inactive | inactive | – | Non-Toxic | 1700 | 3330 | – | 1590 | –
10 | CCOC(=O)C(Cc1cc(OCc2ccccc2)cc(OCc2ccccc2)c1)(NC=O)C(=O)OCC | inactive | inactive | inactive | – | – | – | 68.6 | 46.5 | –
11 | CC(C)C[C@H](NC(=O)[C@@H](O)[C@H](N)Cc1ccccc1)C(=O)O [UBENIMEX] | – | – | – | – | 150 | – | – | – | inhibition of growth at 290 µM (MCF7 [3]; MCF7, 72 h, read-out: GI): 63.8%; inhibition at 72 h, 290 µM [13]: 26.9%; inhibition at 72 h, 290 µM [14]: 37.7%; inhibition of growth at 290 µM (LoVo): 54.8%; inhibition of growth at 290 µM [15]: 26.9%; inhibition of growth at 290 µM (A549): 48%
12 | O=C(O)C1Cc2cc(O)c(O)cc2C=N1 (stereo not given) | inactive | inactive | – | – | 1240 | – | 1830 | 1550 | –
13 | COc1cc2c(cc1OC)CCC(C(=O)OCc1ccccc1)(C(=O)OCc1ccccc1)N=C2 | inactive | – | – | – | 734 | – | 929 | 657 | –
